# Columns and labels:
# Format in all cases: functional
# Bacillus cereus [1] = assay: Antimicrobial activity against Bacillus cereus MTCC 8372 after 24 hrs by microdilution method; settings: MTCC 8372, 24 h
# Outline: (§1)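 The minimal inhibitory concentration was determined by dilution, alongside minimal bactericidal concentration for bacterial strains and minimal fungicidal concentration for fungal strains. Tests were run in six replicates, and the value is the mean of at least three determinations.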
# Fusarium verticillioides [2] = assay: Antimicrobial activity against Fusarium moniliforme MTCC 156 at 50 ug/ml after 48 hrs by disc diffusion method; settings: MTCC 156, 48 h, read-out: DIZ
# Outline: (§2)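 Agar diffusion read-out is the diameter of the inhibition zone in mm. Each test was run in six replicates and reported as mean ± standard deviation, taken from at least three determinations.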
# Klebsiella pneumoniae [3] = assay: Antimicrobial activity against Klebsiella pneumoniae MTCC 3384 at 100 ug/ml after 24 hrs by disc diffusion method; settings: MTCC 3384, 24 h, read-out: DIZ; outline: as §2
# Staphylococcus aureus [4] = assay: Antimicrobial activity against Staphylococcus aureus MTCC 96 at 100 ug/ml after 24 hrs by disc diffusion method; settings: MTCC 96, 24 h, read-out: DIZ; outline: as §2
# Bacillus cereus [5] = assay: Antimicrobial activity against Bacillus cereus MTCC 8372 at 50 ug/ml after 24 hrs by disc diffusion method; settings: MTCC 8372, 24 h, read-out: DIZ; outline: as §2
# Klebsiella pneumoniae [6] = assay: Antimicrobial activity against Klebsiella pneumoniae MTCC 3384 at 50 ug/ml after 24 hrs by disc diffusion method; settings: MTCC 3384, 24 h, read-out: DIZ; outline: as §2
# Aspergillus niger [7] = assay: Antimicrobial activity against Aspergillus niger MTCC 281 after 48 hrs by microdilution method; settings: MTCC 281, 48 h; outline: as §1
# Fusarium oxysporum [8] = assay: Antimicrobial activity against Fusarium oxysporum MTCC 284 at 100 ug/ml after 48 hrs by disc diffusion method; settings: MTCC 284, 48 h, read-out: DIZ; outline: as §2
# Aspergillus flavus [9] = assay: Antimicrobial activity against Aspergillus flavus MTCC 873 at 50 ug/ml after 48 hrs by disc diffusion method; settings: MTCC 873, 48 h, read-out: DIZ; outline: as §2
# Aspergillus flavus [10] = assay: Antimicrobial activity against Aspergillus flavus MTCC 873 at 100 ug/ml after 48 hrs by disc diffusion method; settings: MTCC 873, 48 h, read-out: DIZ; outline: as §2
# Escherichia coli [11] = assay: Antimicrobial activity against Escherichia coli MTCC 724 at 50 ug/ml after 24 hrs by disc diffusion method; settings: MTCC 724, 24 h, read-out: DIZ; outline: as §2
# Aspergillus flavus [12] = assay: Antimicrobial activity against Aspergillus flavus MTCC 873 after 48 hrs by microdilution method; settings: MTCC 873, 48 h; outline: as §1
# Bacillus cereus [13] = assay: Antimicrobial activity against Bacillus cereus MTCC 8372 at 100 ug/ml after 24 hrs by disc diffusion method; settings: MTCC 8372, 24 h, read-out: DIZ; outline: as §2
# Klebsiella pneumoniae [14] = assay: Antimicrobial activity against Klebsiella pneumoniae MTCC 3384 after 24 hrs by microdilution method; settings: MTCC 3384, 24 h; outline: as §1
# Staphylococcus aureus [15] = assay: Antimicrobial activity against Staphylococcus aureus MTCC 96 after 24 hrs by microdilution method; settings: MTCC 96, 24 h; outline: as §1
# Fusarium oxysporum [16] = assay: Antimicrobial activity against Fusarium oxysporum MTCC 284 after 48 hrs by microdilution method; settings: MTCC 284, 48 h; outline: as §1
# Aspergillus niger [17] = assay: Antimicrobial activity against Aspergillus niger MTCC 281 at 50 ug/ml after 48 hrs by disc diffusion method; settings: MTCC 281, 48 h, read-out: DIZ; outline: as §2
# Fusarium verticillioides [18] = assay: Antimicrobial activity against Fusarium moniliforme MTCC 156 after 48 hrs by microdilution method; settings: MTCC 156, 48 h; outline: as §1
# Fusarium verticillioides [19] = assay: Antimicrobial activity against Fusarium moniliforme MTCC 156 at 100 ug/ml after 48 hrs by disc diffusion method; settings: MTCC 156, 48 h, read-out: DIZ; outline: as §2
# Fusarium oxysporum [20] = assay: Antimicrobial activity against Fusarium oxysporum MTCC 284 at 50 ug/ml after 48 hrs by disc diffusion method; settings: MTCC 284, 48 h, read-out: DIZ; outline: as §2
# Escherichia coli [21] = assay: Antimicrobial activity against Escherichia coli MTCC 724 at 100 ug/ml after 24 hrs by disc diffusion method; settings: MTCC 724, 24 h, read-out: DIZ; outline: as §2
# Staphylococcus aureus [22] = assay: Antimicrobial activity against Staphylococcus aureus MTCC 96 at 50 ug/ml after 24 hrs by disc diffusion method; settings: MTCC 96, 24 h, read-out: DIZ; outline: as §2
# Aspergillus niger [23] = assay: Antimicrobial activity against Aspergillus niger MTCC 281 at 100 ug/ml after 48 hrs by disc diffusion method; settings: MTCC 281, 48 h, read-out: DIZ; outline: as §2
# Escherichia coli [24] = assay: Antimicrobial activity against Escherichia coli MTCC 724 after 24 hrs by microdilution method; settings: MTCC 724, 24 h; outline: as §1
Structure (SMILES),MBC (Bacillus cereus [1]) [µg/mL],MIC (Bacillus cereus [1]) [µg/mL],zone of inhibition at 50 µg/mL (Fusarium verticillioides [2]) [mm],zone of inhibition at 100 µg/mL (Klebsiella pneumoniae [3]) [mm],zone of inhibition at 100 µg/mL (Staphylococcus aureus [4]) [mm],zone of inhibition at 50 µg/mL (Bacillus cereus [5]) [mm],zone of inhibition at 50 µg/mL (Klebsiella pneumoniae [6]) [mm],MFC (Aspergillus niger [7]) [µg/mL],MIC (Aspergillus niger [7]) [µg/mL],zone of inhibition at 100 µg/mL (Fusarium oxysporum [8]) [mm],zone of inhibition at 50 µg/mL (Aspergillus flavus [9]) [mm],zone of inhibition at 100 µg/mL (Aspergillus flavus [10]) [mm],zone of inhibition at 50 µg/mL (Escherichia coli [11]) [mm],MFC (Aspergillus flavus [12]) [µg/mL],MIC (Aspergillus flavus [12]) [µg/mL],zone of inhibition at 100 µg/mL (Bacillus cereus [13]) [mm],MBC (Klebsiella pneumoniae [14]) [µg/mL],MIC (Klebsiella pneumoniae [14]) [µg/mL],MBC (Staphylococcus aureus [15]) [µg/mL],MIC (Staphylococcus aureus [15]) [µg/mL],further results
COc1cc(-c2nnc(-c3c(-c4cc(OC)c(OC)c(OC)c4)nn(-c4ccccc4)c3C)o2)cc(OC)c1OC,160,20,12,21,24,12,11,225,25,21,18,23,21,215,30,23,155,20,150,20,MFC (Fusarium oxysporum [16]): 220 µg/mL; MIC (Fusarium oxysporum [16]): 25 µg/mL; zone of inhibition at 50 µg/mL (Aspergillus niger [17]): 11 mm; MFC (Fusarium verticillioides [18]): 225 µg/mL; MIC (Fusarium verticillioides [18]): 25 µg/mL; zone of inhibition at 100 µg/mL (Fusarium verticillioides [19]): 22 mm; zone of inhibition at 50 µg/mL (Fusarium oxysporum [20]): 14 mm; zone of inhibition at 100 µg/mL (Escherichia coli [21]): 36 mm; zone of inhibition at 50 µg/mL (Staphylococcus aureus [22]): 10 mm; zone of inhibition at 100 µg/mL (Aspergillus niger [23]): 25 mm; MBC (Escherichia coli [24]): 150 µg/mL; MIC (Escherichia coli [24]): 20 µg/mL
Cc1c(-c2nnc(-c3ccc([N+](=O)[O-])cc3)o2)c(-c2ccccc2)nn1-c1ccccc1,200,25,6,10,10,6,7,280,45,8,3,12,11,290,55,14,185,25,190,25,MFC (Fusarium oxysporum [16]): 275 µg/mL; MIC (Fusarium oxysporum [16]): 40 µg/mL; zone of inhibition at 50 µg/mL (Aspergillus niger [17]): 2 mm; MFC (Fusarium verticillioides [18]): 290 µg/mL; MIC (Fusarium verticillioides [18]): 50 µg/mL; zone of inhibition at 100 µg/mL (Fusarium verticillioides [19]): 8 mm; zone of inhibition at 50 µg/mL (Fusarium oxysporum [20]): 6 mm; zone of inhibition at 100 µg/mL (Escherichia coli [21]): 20 mm; zone of inhibition at 50 µg/mL (Staphylococcus aureus [22]): 5 mm; zone of inhibition at 100 µg/mL (Aspergillus niger [23]): 11 mm; MBC (Escherichia coli [24]): 180 µg/mL; MIC (Escherichia coli [24]): 25 µg/mL
Cc1c(C(=O)NN)c(-c2ccccc2)nn1-c1ccccc1,260,40,4,8,9,4,5,260,45,8,2,6,9,275,40,6,230,35,250,40,MFC (Fusarium oxysporum [16]): 270 µg/mL; MIC (Fusarium oxysporum [16]): 45 µg/mL; zone of inhibition at 50 µg/mL (Aspergillus niger [17]): 2 mm; MFC (Fusarium verticillioides [18]): 280 µg/mL; MIC (Fusarium verticillioides [18]): 50 µg/mL; zone of inhibition at 100 µg/mL (Fusarium verticillioides [19]): 6 mm; zone of inhibition at 50 µg/mL (Fusarium oxysporum [20]): 3 mm; zone of inhibition at 100 µg/mL (Escherichia coli [21]): 11 mm; zone of inhibition at 50 µg/mL (Staphylococcus aureus [22]): 2 mm; zone of inhibition at 100 µg/mL (Aspergillus niger [23]): 8 mm; MBC (Escherichia coli [24]): 240 µg/mL; MIC (Escherichia coli [24]): 35 µg/mL
Cc1c(-c2nnc(-c3ccc(Cl)cc3)o2)c(-c2ccc(Cl)cc2)nn1-c1ccccc1,260,40,10,11,12,6,8,220,30,28,14,18,10,210,25,10,250,50,250,40,MFC (Fusarium oxysporum [16]): 215 µg/mL; MIC (Fusarium oxysporum [16]): 30 µg/mL; zone of inhibition at 50 µg/mL (Aspergillus niger [17]): 14 mm; MFC (Fusarium verticillioides [18]): 215 µg/mL; MIC (Fusarium verticillioides [18]): 25 µg/mL; zone of inhibition at 100 µg/mL (Fusarium verticillioides [19]): 19 mm; zone of inhibition at 50 µg/mL (Fusarium oxysporum [20]): 15 mm; zone of inhibition at 100 µg/mL (Escherichia coli [21]): 16 mm; zone of inhibition at 50 µg/mL (Staphylococcus aureus [22]): 6 mm; zone of inhibition at 100 µg/mL (Aspergillus niger [23]): 26 mm; MBC (Escherichia coli [24]): 245 µg/mL; MIC (Escherichia coli [24]): 45 µg/mL

# From ChEMBL document CHEMBL3098013, “Novel pyrazole integrated 1,3,4-oxadiazoles: synthesis, characterization and antimicrobial evaluation” (2014)
